According to ChEMBL document CHEMBL1671716, “Antimicrobial susceptibility patterns for recent clinical isolates of anaerobic bacteria in South Korea” (2010):
Converted amounts (≈) assume the structure as drawn.

Key:
[1] = test system: Bifidobacterium sp.; test: Antimicrobial activity against Bifidobacterium sp. assessed as percent resistant isolates after 48 hrs by agar dilution method; format: functional
How it was run: (§1)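 CLSI agar dilution on recent Korean clinical anaerobe isolates. Inoculum 10^5 CFU per spot by replicator. Plates incubated in an anaerobic chamber at 37°C for 48 h. For piperacillin plus tazobactam, tazobactam was held constant at 4 μg/ml. Resistance and susceptibility rates derived from MICs.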

[2] = test system: Peptoniphilus asaccharolyticus; test: Antimicrobial activity against Peptoniphilus asaccharolyticus assessed as percent resistant isolates after 48 hrs by agar dilution method; format: functional; how it was run: as §1
[3] = test system: Parvimonas micra; test: Antimicrobial activity against Peptostreptococcus micros assessed as percent susceptible isolates after 48 hrs by agar dilution method; format: functional; how it was run: as §1
[4] = test system: Eggerthella lenta; test: Antimicrobial activity against Eubacterium lentum assessed as percent susceptible isolates after 48 hrs by agar dilution method; format: functional
How it was run: (§2)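 CLSI agar dilution (M11-A7); inoculum 10^5 CFU applied by replicator; plates incubated anaerobically 48 h at 37°C. For piperacillin-tazobactam, tazobactam held constant at 4 μg/ml.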

[5] = test system: Anaerococcus prevotii; test: Antimicrobial activity against Anaerococcus prevotii assessed as percent resistant isolates after 48 hrs by agar dilution method; format: functional; how it was run: as §1
[6] = test system: Prevotella buccae; test: Antimicrobial activity against Prevotella buccae assessed as percent susceptible isolates after 48 hrs by agar dilution method; format: functional, Segatella buccae; how it was run: as §2
[7] = test system: Actinomyces naeslundii; test: Antimicrobial activity against Actinomyces naeslundii after 48 hrs by agar dilution method; format: functional
How it was run: (§3)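 MICs on clinical anaerobe isolates by the CLSI agar dilution method. Inoculum of 10^5 CFU applied with a Steers replicator. Plates incubated 48 h at 37°C in an anaerobic chamber.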

[8] = test system: Parabacteroides distasonis; test: Antimicrobial activity against Bacteroides distasonis after 48 hrs by agar dilution method; format: functional; how it was run: as §3
[9] = test system: Clostridioides difficile; test: Antimicrobial activity against Clostridium difficile after 48 hrs by agar dilution method; format: functional
[10] = test system: Peptoniphilus asaccharolyticus; test: Antimicrobial activity against Peptoniphilus asaccharolyticus assessed as percent susceptible isolates after 48 hrs by agar dilution method; format: functional; how it was run: as §2
[11] = test system: Actinomyces israelii; test: Antimicrobial activity against Actinomyces israelii after 48 hrs by agar dilution method; format: functional; how it was run: as §3
[12] = test system: Clostridioides difficile; test: Antimicrobial activity against Clostridium difficile assessed as percent resistant isolates after 48 hrs by agar dilution method; format: functional
[13] = test system: Peptostreptococcus anaerobius; test: Antimicrobial activity against Peptostreptococcus anaerobius after 48 hrs by agar dilution method; format: functional; how it was run: as §2
[14] = test system: Schaalia odontolytica; test: Antimicrobial activity against Actinomyces odontolyticus assessed as percent susceptible isolates after 48 hrs by agar dilution method; format: functional
[15] = test system: Eubacterium sp.; test: Antimicrobial activity against Eubacterium sp. after 48 hrs by agar dilution method; format: functional; how it was run: as §2
[16] = test system: Bacteroides fragilis; test: Antimicrobial activity against Bacteroides fragilis assessed as percent resistant isolates after 48 hrs by agar dilution method; format: functional; how it was run: as §1
[17] = test system: Finegoldia magna; test: Antimicrobial activity against Finegoldia magna after 48 hrs by agar dilution method; format: functional; how it was run: as §2
[18] = test system: Eggerthella lenta; test: Antimicrobial activity against Eubacterium lentum assessed as percent resistant isolates after 48 hrs by agar dilution method; format: functional; how it was run: as §1
[19] = test system: Actinomyces israelii; test: Antimicrobial activity against Actinomyces israelii assessed as percent susceptible isolates after 48 hrs by agar dilution method; format: functional
[20] = test system: Fusobacterium nucleatum; test: Antimicrobial activity against Fusobacterium nucleatum after 48 hrs by agar dilution method; format: functional; how it was run: as §2
[21] = test system: Bifidobacterium adolescentis; test: Antimicrobial activity against Bifidobacterium adolescentis assessed as percent resistant isolates after 48 hrs by agar dilution method; format: functional; how it was run: as §1
[22] = test system: Prevotella bivia; test: Antimicrobial activity against Prevotella bivia assessed as percent resistant isolates after 48 hrs by agar dilution method; format: functional; how it was run: as §1
[23] = test system: Bacteroides fragilis; test: Antimicrobial activity against Bacteroides fragilis after 48 hrs by agar dilution method; format: functional; how it was run: as §3
[24] = test system: Schaalia meyeri; test: Antimicrobial activity against Actinomyces meyeri after 48 hrs by agar dilution method; format: functional; how it was run: as §3
[25] = test system: Anaerococcus prevotii; test: Antimicrobial activity against Anaerococcus prevotii assessed as percent susceptible isolates after 48 hrs by agar dilution method; format: functional
[26] = test system: Porphyromonas asaccharolytica; test: Antimicrobial activity against Porphyromonas asaccharolytica after 48 hrs by agar dilution method; format: functional; how it was run: as §2
[27] = test system: Prevotella intermedia; test: Antimicrobial activity against Prevotella intermedia after 48 hrs by agar dilution method; format: functional; how it was run: as §2
[28] = test system: Finegoldia magna; test: Antimicrobial activity against Finegoldia magna assessed as percent resistant isolates after 48 hrs by agar dilution method; format: functional; how it was run: as §1
[29] = test system: Bacteroides caccae; test: Antimicrobial activity against Bacteroides caccae assessed as percent resistant isolates after 48 hrs by agar dilution method; format: functional; how it was run: as §1
[30] = test system: Bacteroides caccae; test: Antimicrobial activity against Bacteroides caccae assessed as percent susceptible isolates after 48 hrs by agar dilution method; format: functional
[31] = test system: Eubacterium sp.; test: Antimicrobial activity against Eubacterium sp. assessed as percent susceptible isolates after 48 hrs by agar dilution method; format: functional; how it was run: as §2
[32] = test system: Anaerococcus prevotii; test: Antimicrobial activity against Anaerococcus prevotii after 48 hrs by agar dilution method; format: functional; how it was run: as §3
[33] = test system: Clostridioides difficile; test: Antimicrobial activity against Clostridium difficile assessed as percent susceptible isolates after 48 hrs by agar dilution method; format: functional
[34] = test system: Eubacterium sp.; test: Antimicrobial activity against Eubacterium sp. assessed as percent resistant isolates after 48 hrs by agar dilution method; format: functional; how it was run: as §1
[35] = test system: Bacteroides fragilis; test: Antimicrobial activity against Bacteroides fragilis assessed as percent susceptible isolates after 48 hrs by agar dilution method; format: functional
[36] = test system: Bifidobacterium sp.; test: Antimicrobial activity against Bifidobacterium sp. after 48 hrs by agar dilution method; format: functional; how it was run: as §3
[37] = test system: Schaalia odontolytica; test: Antimicrobial activity against Actinomyces odontolyticus assessed as percent resistant isolates after 48 hrs by agar dilution method; format: functional; how it was run: as §1
[38] = test system: Fusobacterium necrogenes; test: Antimicrobial activity against Fusobacterium necrogenes after 48 hrs by agar dilution method; format: functional; how it was run: as §2
[39] = test system: Hoylesella oralis; test: Antimicrobial activity against Prevotella oralis assessed as percent susceptible isolates after 48 hrs by agar dilution method; format: functional
How it was run: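 CLSI agar dilution MIC testing of clinical isolates. 10^5 CFU spotted by replicator, plates incubated 48 h at 37°C in an anaerobic chamber. Susceptibility rates derived from the MICs.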

[40] = test system: Peptostreptococcus anaerobius; test: Antimicrobial activity against Peptostreptococcus anaerobius assessed as percent susceptible isolates after 48 hrs by agar dilution method; format: functional; how it was run: as §1
[41] = test system: Fusobacterium mortiferum; test: Antimicrobial activity against Fusobacterium mortiferum after 48 hrs by agar dilution method; format: functional; how it was run: as §2
[42] = test system: Bacteroides ovatus; test: Antimicrobial activity against Bacteroides ovatus assessed as percent susceptible isolates after 48 hrs by agar dilution method; format: functional
[43] = test system: Clostridium perfringens; test: Antimicrobial activity against Clostridium perfringens assessed as percent susceptible isolates after 48 hrs by agar dilution method; format: functional
[44] = test system: Bacteroides ovatus; test: Antimicrobial activity against Bacteroides ovatus after 48 hrs by agar dilution method; format: functional; how it was run: as §3
[45] = test system: Phocaeicola vulgatus; test: Antimicrobial activity against Bacteroides vulgatus assessed as percent resistant isolates after 48 hrs by agar dilution method; format: functional; how it was run: as §1
[46] = test system: Phocaeicola vulgatus; test: Antimicrobial activity against Bacteroides vulgatus assessed as percent susceptible isolates after 48 hrs by agar dilution method; format: functional
[47] = test system: Bacteroides ovatus; test: Antimicrobial activity against Bacteroides ovatus assessed as percent resistant isolates after 48 hrs by agar dilution method; format: functional; how it was run: as §1
[48] = test system: Bifidobacterium adolescentis; test: Antimicrobial activity against Bifidobacterium adolescentis after 48 hrs by agar dilution method; format: functional; how it was run: as §3

## C[C@@H](O)[C@H]1C(=O)N2C(C(=O)O)=C(SCCNC=N)C[C@H]12 [IMIPENEM ANHYDROUS]
[1]
  Activity: 0%
[2]
  Activity: 0%
[3]
  Activity: 0%
[4]
  Activity: 100%
[5]
  Activity: 0%
[6]
  Activity: 100%
[7]
  MIC50: 0.06 µg/mL (≈ 0.2 µM)
  MIC90: 0.5 µg/mL (≈ 1.67 µM)
[8]
  MIC50: 0.5 µg/mL (≈ 1.67 µM)
  MIC90: 4 µg/mL (≈ 13.4 µM)
[9]
  MIC50: 4 µg/mL (≈ 13.4 µM)
  MIC90: 8 µg/mL (≈ 26.7 µM)
[10]
  Activity: 100%
[11]
  MIC50: 0.06 µg/mL (≈ 0.2 µM)
  MIC90: 0.5 µg/mL (≈ 1.67 µM)
[12]
  Activity: 8%
[13]
  MIC50: 0.125 µg/mL (≈ 0.418 µM)
  MIC90: 2 µg/mL (≈ 6.68 µM)
[14]
  Activity: 100%
[15]
  MIC50: 0.06 µg/mL (≈ 0.2 µM)
  MIC90: 0.5 µg/mL (≈ 1.67 µM)
[16]
  Activity: 2%
[17]
  MIC50: 0.06 µg/mL (≈ 0.2 µM)
  MIC90: 0.125 µg/mL (≈ 0.418 µM)
[18]
  Activity: 0%
[19]
  Activity: 100%
[20]
  MIC: 0.02 µg/mL (≈ 0.0668 µM)
[21]
  Activity: 15%
[22]
  Activity: 0%
[23]
  MIC50: 0.125 µg/mL (≈ 0.418 µM)
  MIC90: 1 µg/mL (≈ 3.34 µM)
[24]
  MIC50: 0.06 µg/mL (≈ 0.2 µM)
  MIC90: 0.5 µg/mL (≈ 1.67 µM)
[25]
  Activity: 100%
[26]
  MIC: 0.02 µg/mL (≈ 0.0668 µM)
[27]
  MIC: 0.02 µg/mL (≈ 0.0668 µM)
  MIC50: 0.03 µg/mL (≈ 0.1 µM)
  MIC90: 0.06 µg/mL (≈ 0.2 µM)
[28]
  Activity: 0%
[29]
  Activity: 4%
[30]
  Activity: 95%
[31]
  Activity: 100%
[32]
  MIC50: 0.06 µg/mL (≈ 0.2 µM)
  MIC90: 0.25 µg/mL (≈ 0.835 µM)
[33]
  Activity: 58%
[34]
  Activity: 0%
[35]
  Activity: 98%
[36]
  MIC50: 0.06 µg/mL (≈ 0.2 µM)
  MIC90: 0.5 µg/mL (≈ 1.67 µM)
[37]
  Activity: 0%
[38]
  MIC: 0.02 µg/mL (≈ 0.0668 µM)
[39]
  Activity: 100%
[40]
  Activity: 100%
[41]
  MIC: 0.02 µg/mL (≈ 0.0668 µM)
[42]
  Activity: 95%
[43]
  Activity: 100%
[44]
  MIC50: 0.5 µg/mL (≈ 1.67 µM)
  MIC90: 4 µg/mL (≈ 13.4 µM)
[45]
  Activity: 4%
[46]
  Activity: 95%
[47]
  Activity: 4%
[48]
  MIC50: 0.06 µg/mL (≈ 0.2 µM)
  MIC90: 0.5 µg/mL (≈ 1.67 µM)
